Laboratory results taken from ChEMBL document CHEMBL3120131, “Lipoxygenase inhibitors derived from marine macroalgae” (Bioorg Med Chem Lett, 2014).

How the values were obtained:
[1] = molecular target: T1, Seed linoleate 9S-lipoxygenase (Glycine max) (UniProt P24095); assay: (§1) Inhibition of soybean lipoxygenase
T1 sequence (whole entry): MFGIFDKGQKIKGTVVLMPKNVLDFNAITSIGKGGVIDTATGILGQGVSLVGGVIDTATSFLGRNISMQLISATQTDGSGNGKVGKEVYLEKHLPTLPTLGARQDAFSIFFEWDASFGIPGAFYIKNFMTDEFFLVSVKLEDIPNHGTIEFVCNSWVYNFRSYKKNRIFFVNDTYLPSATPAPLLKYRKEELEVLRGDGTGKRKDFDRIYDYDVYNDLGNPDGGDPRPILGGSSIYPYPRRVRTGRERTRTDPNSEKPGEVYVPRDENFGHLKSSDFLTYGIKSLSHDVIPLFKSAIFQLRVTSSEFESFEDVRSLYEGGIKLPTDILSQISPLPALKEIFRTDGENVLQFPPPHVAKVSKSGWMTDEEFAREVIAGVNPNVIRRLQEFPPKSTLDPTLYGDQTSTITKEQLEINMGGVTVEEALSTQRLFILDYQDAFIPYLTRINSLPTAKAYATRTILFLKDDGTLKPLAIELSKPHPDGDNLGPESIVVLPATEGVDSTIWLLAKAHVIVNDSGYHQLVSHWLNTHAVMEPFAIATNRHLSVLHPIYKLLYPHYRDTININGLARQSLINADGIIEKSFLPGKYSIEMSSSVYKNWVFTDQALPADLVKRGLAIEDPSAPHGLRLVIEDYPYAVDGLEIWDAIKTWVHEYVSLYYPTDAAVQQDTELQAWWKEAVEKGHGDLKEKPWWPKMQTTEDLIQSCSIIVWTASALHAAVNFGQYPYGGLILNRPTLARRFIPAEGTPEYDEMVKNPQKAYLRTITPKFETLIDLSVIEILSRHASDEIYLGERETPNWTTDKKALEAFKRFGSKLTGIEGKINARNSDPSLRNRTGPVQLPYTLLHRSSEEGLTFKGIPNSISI
Procedure, shortened: (§2)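 Soybean LOX (0.4 mg/mL stock in 100 mM borate, pH 9.0) and methanol-dissolved sample were pre-incubated 5 min at 27.5°C in 20 mM 3-dimethylaminobenzoic acid/borate pH 9.0. Argon-flushed substrate was added and the mixture held 5 min at 27.5°C. Stopped with MBTH–hemoglobin in phosphate pH 5.0; after 5 min, 1% SDS was added and A598 compared against control.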

[2] = molecular target: T2, Seed linoleate 9S-lipoxygenase (Glycine max, UniProt P24095); assay: as §1; procedure, shortened: as §2
T2 sequence (P24095 whole entry): T1 sequence (whole entry)

[3] = molecular target: T1, Seed linoleate 9S-lipoxygenase (Glycine max); assay: Inhibition of soybean lipoxygenase at 100 uM; procedure, shortened: as §2

| SMILES | inhibition [1] | IC50 [2] [µM] | inhibition [3] [%] |
| --- | --- | --- | --- |
| C=CCCC/C=C\C/C=C\C/C=C\C/C=C\C/C=C\CC | Dose-dependent effect | 5 |  |
| C=Cc1c(C)c2cc3nc(c4c5[nH]c(cc6nc(cc1[nH]2)C(C)=C6CC)c(C)c5C(=O)C4)[C@@H](CCC(=O)OC/C=C(\C)CCC[C@H](C)CCC[C@H](C)CCCC(C)C)[C@@H]3C |  |  | 29.4 |
| CC(Cc1ccc(O)c(O)c1)C(C)Cc1ccc(O)c(O)c1 (stereo not given) [NORDIHYDROGUAIARETIC ACID] |  | 400 | 12.7 |
| C=Cc1c(C)c2cc3nc(c4c5[nH]c(cc6nc(cc1[nH]2)C(C)=C6CC)c(C)c5C(=O)[C@@H]4C(=O)OC)[C@@H](CCC(=O)OC/C=C(\C)CCC[C@H](C)CCC[C@H](C)CCCC(C)C)[C@@H]3C |  |  | 37.6 |
| C=Cc1c(C)c2cc3nc(c4c5[nH]c(cc6nc(cc1[nH]2)C(C)=C6CC)c(C)c5C(=O)[C@@H]4C(=O)OC)[C@@H](CCC(=O)O)[C@@H]3C |  |  | 6.5 |

Second part, the molecule after the results:

| inhibition [1] | IC50 [2] [µM] | inhibition [3] [%] | SMILES |
| --- | --- | --- | --- |
|  |  | 15 | C=Cc1c(C)c2cc3nc(c4c5[nH]c(cc6nc(cc1[nH]2)C(C)=C6CC)c(C)c5C(=O)C4)[C@@H](CCC(=O)O)[C@@H]3C |
| Dose-dependent effect | 40 |  | C=CCCC/C=C\C/C=C\C/C=C\C/C=C\CCCCC |
